Tests used:
HL-60(TB) = experiment: Growth inhibition of human HL-60(TB) cells assessed as cell growth at 10 uM after 48 hrs by sulforhodamine B assay; type: functional; details: HL-60, 48 h, read-out: Activity
Summary of the method: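 Screened by the NCI in its 60-cell-line panel covering nine cancer types, including leukemia. Compounds were added at a single concentration, and the cultures were incubated for 48 h. Results are reported as percent growth inhibition.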

K562 = experiment: Growth inhibition of human K562 cells assessed as cell growth at 10 uM after 48 hrs by sulforhodamine B assay; type: functional; details: K562, 48 h, read-out: Activity
Summary of the method: (§1)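 NCI 60-cell-line panel screen (nine cancer types). Compounds added at single concentration 10^-5 M, cultures incubated 48 h; growth inhibition percentages reported.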

MOLT-4 = experiment: Growth inhibition of human MOLT4 cells assessed as cell growth at 10 uM after 48 hrs by sulforhodamine B assay; type: functional; details: MOLT-4, 48 h, read-out: Activity; summary of the method: as §1
SR = experiment: Growth inhibition of human SR cells assessed as cell growth at 10 uM after 48 hrs by sulforhodamine B assay; type: functional; details: read-out: Activity
Summary of the method: (§2)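 NCI 60-cell-line panel from nine tumour types (leukaemia, lung, colon, CNS, melanoma, ovarian, renal, prostate, breast). Each compound was added at one single concentration, and cultures were incubated for 48 h. Results are reported as percent growth inhibition.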

EKVX = experiment: Growth inhibition of human EKVX cells assessed as cell growth at 10 uM after 48 hrs by sulforhodamine B assay; type: functional; details: read-out: Activity; summary of the method: as §1
HOP-62 = experiment: Growth inhibition of human HOP62 cells assessed as cell growth at 10 uM after 48 hrs by sulforhodamine B assay; type: functional; details: HOP-62, 48 h, read-out: Activity; summary of the method: as §1
NCI-H226 = experiment: Growth inhibition of human NCI-H226 cells assessed as cell growth at 10 uM after 48 hrs by sulforhodamine B assay; type: functional; details: NCI-H226, 48 h, read-out: Activity; summary of the method: as §1
NCI-H522 = experiment: Growth inhibition of human NCI-H522 cells assessed as cell growth at 10 uM after 48 hrs by sulforhodamine B assay; type: functional; details: NCI-H522, 48 h, read-out: Activity; summary of the method: as §1
COLO 205 = experiment: Growth inhibition of human COLO205 cells assessed as cell growth at 10 uM after 48 hrs by sulforhodamine B assay; type: functional; details: COLO 205, 48 h, read-out: Activity; summary of the method: as §1
HCC 2998 = experiment: Growth inhibition of human HCC2998 cells assessed as cell growth at 10 uM after 48 hrs by sulforhodamine B assay; type: functional; details: HCC 2998, 48 h, read-out: Activity; summary of the method: as §1
HCT-15 = experiment: Growth inhibition of human HCT15 cells assessed as cell growth at 10 uM after 48 hrs by sulforhodamine B assay; type: functional; details: HCT-15, 48 h, read-out: Activity; summary of the method: as §1
KM12 = experiment: Growth inhibition of human KM12 cells assessed as cell growth at 10 uM after 48 hrs by sulforhodamine B assay; type: functional; details: KM12, 48 h, read-out: Activity; summary of the method: as §1
SF-295 = experiment: Growth inhibition of human SF295 cells assessed as cell growth at 10 uM after 48 hrs by sulforhodamine B assay; type: functional; details: SF-295, 48 h, read-out: Activity; summary of the method: as §1
U-251 = experiment: Growth inhibition of human U251 cells assessed as cell growth at 10 uM after 48 hrs by sulforhodamine B assay; type: functional; details: U-251, 48 h, read-out: Activity; summary of the method: as §2
MDA-MB-435 = experiment: Growth inhibition of human MDA-MB-435 cells assessed as cell growth at 10 uM after 48 hrs by sulforhodamine B assay; type: functional; details: MDA-MB-435, 48 h, read-out: Activity; summary of the method: as §1
SK-MEL-28 = experiment: Growth inhibition of human SK-MEL-28 cells assessed as cell growth at 10 uM after 48 hrs by sulforhodamine B assay; type: functional; details: SK-MEL-28, 48 h, read-out: Activity; summary of the method: as §1
SK-MEL-5 = experiment: Growth inhibition of human SK-MEL-5 cells assessed as cell growth at 10 uM after 48 hrs by sulforhodamine B assay; type: functional; details: SK-MEL-5, 48 h, read-out: Activity; summary of the method: as §1
UACC-257 = experiment: Growth inhibition of human UACC257 cells assessed as cell growth at 10 uM after 48 hrs by sulforhodamine B assay; type: functional; details: UACC-257, 48 h, read-out: Activity; summary of the method: as §2
UACC-62 = experiment: Growth inhibition of human UACC62 cells assessed as cell growth at 10 uM after 48 hrs by sulforhodamine B assay; type: functional; details: UACC-62, 48 h, read-out: Activity; summary of the method: as §2
IGROV-1 = experiment: Growth inhibition of human IGROV1 cells assessed as cell growth at 10 uM after 48 hrs by sulforhodamine B assay; type: functional; details: IGROV-1, 48 h, read-out: Activity; summary of the method: as §1
OVCAR-5 = experiment: Growth inhibition of human OVCAR5 cells assessed as cell growth at 10 uM after 48 hrs by sulforhodamine B assay; type: functional; details: OVCAR-5, 48 h, read-out: Activity; summary of the method: as §1
OVCAR-8 = experiment: Growth inhibition of human OVCAR8 cells assessed as cell growth at 10 uM after 48 hrs by sulforhodamine B assay; type: functional; details: OVCAR-8, 48 h, read-out: Activity; summary of the method: as §1
SK-OV-3 = experiment: Growth inhibition of human SKOV3 cells assessed as cell growth at 10 uM after 48 hrs by sulforhodamine B assay; type: functional; details: SK-OV-3, 48 h, read-out: Activity; summary of the method: as §1
786-0 = experiment: Growth inhibition of human 786-0 cells assessed as cell growth at 10 uM after 48 hrs by sulforhodamine B assay; type: functional; details: 786-0, 48 h, read-out: Activity; summary of the method: as §1
CAKI-1 = experiment: Growth inhibition of human CAKI-1 cells assessed as cell growth at 10 uM after 48 hrs by sulforhodamine B assay; type: functional; details: CAKI-1, 48 h, read-out: Activity; summary of the method: as §1
SN12C = experiment: Growth inhibition of human SN12C cells assessed as cell growth at 10 uM after 48 hrs by sulforhodamine B assay; type: functional; details: read-out: Activity; summary of the method: as §2
MDA-MB-231 = experiment: Growth inhibition of human MDA-MB-231 cells assessed as cell growth at 10 uM after 48 hrs by sulforhodamine B assay; type: functional; details: MDA-MB-231, 48 h, read-out: Activity; summary of the method: as §1
Hs-578T = experiment: Growth inhibition of human Hs 578T cells assessed as cell growth at 10 uM after 48 hrs by sulforhodamine B assay; type: functional; details: read-out: Activity; summary of the method: as §1
MDA-MB-468 = experiment: Growth inhibition of human MDA-MB-468 cells assessed as cell growth at 10 uM after 48 hrs by sulforhodamine B assay; type: functional; details: MDA-MB-468, 48 h, read-out: Activity; summary of the method: as §1
HepG2 [1] = experiment: Inhibition of beta tubulin polymerisation in human HepG2 cells incubated for 2 hrs using TMB substrate by ELISA relative to untreated control; type: cell-based; set-up: concentration or dose not given beside the values; details: dose or concentration not given here
[2] = Inhibition of beta tubulin polymerisation in human HepG2 cells incubated for 2 hrs using TMB substrate by ELISA; type: cell-based; details: HepG2, 2 h
HepG2 [3] = experiment: Induction of cell cycle arrest in human HepG2 cells assessed as accumulation at S phase at cytotoxic IC50 by propidium iodide staining based flow cytometry (reference value: 25.2%); type: functional
HepG2 [4] = experiment: Induction of apoptosis in human HepG2 cells assessed as viable cells level at 1.41 uM by Annexin V and propidium iodide staining based flow cytometry; type: functional

Row | Compound | growth at 10 µM (HL-60(TB)) [%] | growth at 10 µM (MOLT-4) [%] | growth at 10 µM (SR) [%] | growth at 10 µM (EKVX) [%] | growth at 10 µM (HOP-62) [%] | growth at 10 µM (NCI-H226) [%] | growth at 10 µM (NCI-H522) [%] | growth at 10 µM (COLO 205) [%] | growth at 10 µM (HCT-15) [%] | growth at 10 µM (KM12) [%] | growth at 10 µM (SF-295) [%] | growth at 10 µM (U-251) [%] | growth at 10 µM (MDA-MB-435) [%] | growth at 10 µM (UACC-257) [%] | growth at 10 µM (IGROV-1) [%] | growth at 10 µM (OVCAR-5) [%] | growth at 10 µM (OVCAR-8) [%] | growth at 10 µM (SK-OV-3) [%] | growth at 10 µM (786-0) [%] | growth at 10 µM (CAKI-1) [%] | other results
1 | COc1cccc(-n2nc(C(=O)Nc3ccccc3)nc2-c2cc(OC)c(OC)c(OC)c2)c1 | 121 | 105 | 93.9 | 91.2 | 83.8 | 96.9 | 65.5 | 104 | 88 | 96.6 | 91.9 | 93.6 | 90.4 | 103 | 93.1 | 89.5 | 101 | 102 | 79.4 | 73.6 | growth at 10 µM (K562): 121%; growth at 10 µM (HCC 2998): 87.3%; growth at 10 µM (SK-MEL-28): 96.6%; growth at 10 µM (SK-MEL-5): 93.8%; growth at 10 µM (UACC-62): 95.3%; growth at 10 µM (SN12C): 100%; growth at 10 µM (MDA-MB-231): 104%; growth at 10 µM (Hs-578T): 99.7%; growth at 10 µM (MDA-MB-468): 84.5%; inhibition (HepG2 [1]): 62.3%; IC50 [2]: 6.5 µM
2 | CCOc1ccc(-n2nc(C(=O)Nc3ccccc3)nc2-c2cc(OC)c(OC)c(OC)c2)cc1 | 32.9 | 42.9 | 17 | 53.2 | 55.7 | 80 | 22.8 | 22.1 | 35.4 | 27.5 | 34 | 36.1 | 0.19 | 66.4 | 55.1 | 84.1 | 61.6 | 51 | 69.4 | 51.6 | growth at 10 µM (MDA-MB-231): 43.9%; growth at 10 µM (Hs-578T): 39.6%; growth at 10 µM (MDA-MB-468): 42.5%; inhibition (HepG2 [1]): 42.7%; IC50 [2]: 41.8 µM
3 | CCOc1ccc(-n2nc(C(=O)Nc3cccc(OC)c3)nc2-c2cc(OC)c(OC)c(OC)c2)cc1 | 87.5 | 62.5 | 52.6 | 77.7 | 91.9 | 77.3 | 57.9 | 66.6 | 74.3 | 71.2 | 68.5 | 78.5 | 86.8 | 94.7 | 90.7 | 95.5 | 53.1 | 96.5 | 84.8 | 72.5 | growth at 10 µM (MDA-MB-231): 55.1%; growth at 10 µM (Hs-578T): 73.2%; growth at 10 µM (MDA-MB-468): 93.4%; inhibition (HepG2 [1]): 49.6%; IC50 [2]: 36.8 µM
4 | CCOc1ccc(-n2nc(C(=O)NCc3cc(F)cc(F)c3)nc2-c2cc(OC)c(OC)c(OC)c2)cc1 | 61.4 | 45.1 | 64 | 62.8 | 75.2 | 65.2 | 50.9 | 65 | 61 | 65.8 | 65.2 | 74.3 | 67 | 50.5 | 62.5 | 85 | 75 | 76 | 65.9 | 44.4 | growth at 10 µM (K562): 62%; growth at 10 µM (HCC 2998): 84%; growth at 10 µM (SK-MEL-28): 65.3%; growth at 10 µM (SK-MEL-5): 50.1%; growth at 10 µM (UACC-62): 57.9%; growth at 10 µM (SN12C): 67.8%; growth at 10 µM (MDA-MB-231): 43.1%; growth at 10 µM (Hs-578T): 75.7%; growth at 10 µM (MDA-MB-468): 73.6%; Activity (HepG2 [3]): 26.3%; Activity (HepG2 [4]): 62%; inhibition (HepG2 [1]): 71.8%; IC50 [2]: 1.4 µM
5 | CCOc1ccc(-n2nc(C(=O)NCc3ccccc3OC)nc2-c2cc(OC)c(OC)c(OC)c2)cc1 | 19.1 | 0.38 | 35.9 | 41.3 | 62.2 | 62.5 | 35.7 | 30.3 | 29 | 33.8 | 34.8 | 42.5 | 22.1 | 62.7 | 43.7 | 74.2 | 43.7 | 67.1 | 41.5 | 25.9 | growth at 10 µM (K562): 22.1%; growth at 10 µM (HCC 2998): 57.5%; growth at 10 µM (SK-MEL-28): 36.6%; growth at 10 µM (SK-MEL-5): -1.22%; growth at 10 µM (UACC-62): 37%; growth at 10 µM (SN12C): 39.7%; growth at 10 µM (MDA-MB-231): 17.8%; growth at 10 µM (Hs-578T): 55.1%; growth at 10 µM (MDA-MB-468): 72.4%; inhibition (HepG2 [1]): 85.6%; IC50 [2]: 0.6 µM
6 | CCOc1ccc(-n2nc(C(=O)Nc3ccccc3OC)nc2-c2cc(OC)c(OC)c(OC)c2)cc1 | 73.2 | 76.5 | 65.7 | 76.3 | 86.5 | 82.3 | 69.2 | 78.7 | 80.8 | 96.2 | 84.8 | 94 | 86.9 | 97.9 | 99.3 | 82.4 | 90.3 | 88.8 | 79.1 | 66.7 | growth at 10 µM (K562): 79.6%; growth at 10 µM (HCC 2998): 99.7%; growth at 10 µM (SK-MEL-28): 78.3%; growth at 10 µM (SK-MEL-5): 73.8%; growth at 10 µM (UACC-62): 85.2%; growth at 10 µM (SN12C): 83.1%; growth at 10 µM (MDA-MB-231): 44.5%; growth at 10 µM (Hs-578T): 81.5%; growth at 10 µM (MDA-MB-468): 92.3%
